Laboratory results published in ChEMBL document CHEMBL2413009, “Synthesis and structure activity relationship of imidazo[1,2-a]pyridine-8-carboxamides as a novel antimycobacterial lead series” (Bioorg Med Chem Lett, 2013).
≈ marks a conversion by molar mass, not a printed value.

What was measured:
[1] = Aqueous solubility of the compound in 0.1 M sodium phosphate buffer at pH 7.4 after 24 hrs; type: physicochemical
[2] = test system: Mycobacterium tuberculosis; test: Antimycobacterial activity against Mycobacterium tuberculosis H37Rv ATCC 27294 after 7 days by broth microdilution method; type: functional; conditions: H37Rv ATCC 27294, 168 h
[3] = Fraction unbound in human plasma after 5 hrs by rapid equilibrium dialysis method; type: ADME, cell-free
[4] = Intrinsic clearance in human microsomes; type: ADME, Microsome
Procedure, shortened: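 Intrinsic clearance was measured in human microsomal preparations and is reported in µl/min/mg.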

[5] = Intrinsic clearance in mouse microsomes; type: ADME, Microsome
[6] = Fraction unbound in mouse plasma after 5 hrs by rapid equilibrium dialysis method; type: ADME, cell-free
[7] = Lipophilicity, log D of the compound in 0.01 M sodium phosphate at pH 7.4 after 5 hrs by shake-flask technique; type: physicochemical
[8] = test system: Mycobacterium tuberculosis; test: Cidality activity against Mycobacterium tuberculosis H37Rv ATCC 27294 assessed as log reduction in bacterial numbers at 32 ug/mL up to 28 days; type: functional
Procedure, shortened: (§1)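 Replicating Mtb grown aerobically in Middlebrook 7H9 broth and exposed to a range of compound concentrations up to 32 µg/mL. Bacterial numbers were followed over time as kill kinetics, and the result is expressed as log reduction in bacterial numbers.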

[9] = test system: Mycobacterium tuberculosis; test: Cidality activity against Mycobacterium tuberculosis H37Rv ATCC 27294 assessed as log reduction in bacterial numbers up to 28 days; type: functional, organism-based; procedure, shortened: as §1
[10] = test system: Streptococcus pneumoniae; test: Antibacterial activity against Streptococcus pneumoniae by broth microdilution method; type: functional
[11] = test system: Haemophilus influenzae; test: Antibacterial activity against Haemophilus influenzae by broth microdilution method; type: functional
[12] = test system: Escherichia coli; test: Antibacterial activity against Escherichia coli by broth microdilution method; type: functional
[13] = test system: Staphylococcus aureus; test: Antibacterial activity against Staphylococcus aureus by broth microdilution method; type: functional
[14] = test system: A549; test: Cytotoxicity against human A549 cells; type: cell-based

| Structure (SMILES) | solubility at 24 h [1] [µM] | MIC [2] | also measured |
| --- | --- | --- | --- |
| COc1cncc(-c2cccc(-c3nc4c(C(N)=O)cccn4n3)c2)c1 | 18 (≈ 6.22 µg/mL) | 2 µg/mL | – |
| COc1cncc(-c2cccc(-c3cn4ccc(OC)c(C(N)=O)c4n3)c2)c1 | 40 (≈ 15 µg/mL) | 2 µg/mL | fraction unbound at 5 h [3]: 0.02; microsomal CLint [4]: 56 µL/min/mg; microsomal CLint [5]: 48 µL/min/mg; fraction unbound at 5 h [6]: 0.049; logD at 5 h [7]: 2.3 |
| CN(C)CCOc1cncc(-c2cccc(-c3cn4cccc(C(N)=O)c4n3)c2)c1 | 320 (≈ 128 µg/mL) | 16 µg/mL | fraction unbound at 5 h [3]: 0.073; microsomal CLint [4]: 47 µL/min/mg |
| COc1cncc(-c2cncc(-c3cn4cccc(C(N)=O)c4n3)c2)c1 | 3.5 (≈ 1.21 µg/mL) | > 32 µg/mL | – |
| COc1cncc(-c2cccc(-c3nc4c(C(N)=O)cccc4o3)c2)c1 | 2 (≈ 0.691 µg/mL) | 2 µg/mL | – |
| COc1cccc(-c2cccc(-c3cn4cccc(C(N)=O)c4n3)c2)c1 | < 1 | 2 µg/mL | log10cfu [8]: 2; Activity [9]: Dose-dependent effect |
| NC(=O)c1cccn2cc(-c3cccc(-c4cncc(OCC(F)F)c4)c3)nc12 | < 1 | 3.12 µM | MIC [10]: > 200 µM; MIC [11]: > 200 µM; MIC [12]: > 200 µM; MIC [13]: > 200 µM; IC50 [14]: > 100 µM |
| COc1ccn2cc(-c3cccc(-c4cncc(OC[C@H]5CCCO5)c4)c3)nc2c1C(N)=O | 120 (≈ 53.3 µg/mL) | 1 µg/mL | – |
| COc1ccn2cc(-c3cccc(-c4cncc(O[C@H]5CCOC5)c4)c3)nc2c1C(N)=O | 600 (≈ 258 µg/mL) | 12.5 µM | IC50 [14]: > 100 µM |
| NC(=O)c1cccn2cc(-c3cccc(-c4cncc(OC[C@H]5CCCO5)c4)c3)nc12 | 5.3 (≈ 2.2 µg/mL) | 0.25 µg/mL | MIC [10]: > 200 µM; MIC [11]: > 200 µM; MIC [12]: > 200 µM; MIC [13]: > 200 µM |
| COc1cncc(-c2cc(-c3cn4cccc(C(N)=O)c4n3)ccn2)c1 | 22 (≈ 7.6 µg/mL) | 16 µg/mL | – |
| COc1cncc(-c2cccc(-c3cn4cccc(C(=O)N(C)C)c4n3)c2)c1 | 10 (≈ 3.72 µg/mL) | > 32 µg/mL | – |
| COc1cncc(-c2cccc(-c3nc4c(C(N)=O)cccc4[nH]3)c2)c1 | 3 (≈ 1.03 µg/mL) | 4 µg/mL | – |
| COc1cncc(-c2cccc(-c3cn4cccc(C(N)=O)c4n3)c2)c1 | < 1 | 0.5 µg/mL | microsomal CLint [5]: 113 µL/min/mg; fraction unbound at 5 h [6]: 0.019 |
| NC(=O)c1cccn2cc(-c3cccc(-c4cccc(F)c4)c3)nc12 | < 1 | 16 µg/mL | – |
| COc1cncc(-c2cc(-c3cn4cccc(C(N)=O)c4n3)ccc2F)c1 | < 1 | > 32 µg/mL | – |
| CNC(=O)c1cccn2cc(-c3cccc(-c4cncc(OC)c4)c3)nc12 | 5.5 (≈ 1.97 µg/mL) | 2 µg/mL | – |
| COc1cncc(-c2cccc(-c3cn4ccnc(C(N)=O)c4n3)c2)c1 | 10 (≈ 3.45 µg/mL) | 12.5 µM | IC50 [14]: > 100 µM; microsomal CLint [5]: 58 µL/min/mg; fraction unbound at 5 h [6]: 0.04 |
| CCN(CC)CCNC(=O)c1cccn2cc(-c3cccc(-c4cncc(OC)c4)c3)nc12 | > 2460 | 4 µg/mL | – |
| NC(=O)c1cccn2cc(-c3cccc(-c4cncc(OCCF)c4)c3)nc12 | 16 (≈ 6.02 µg/mL) | 0.78 µM | MIC [10]: > 200 µM; MIC [11]: > 200 µM; MIC [12]: > 200 µM; MIC [13]: > 200 µM; fraction unbound at 5 h [3]: 0.01; IC50 [14]: > 100 µM; microsomal CLint [4]: 75 µL/min/mg; logD at 5 h [7]: 3.7 |
| NC(=O)c1nccn2cc(-c3cccc(-c4cncc(OC[C@H]5CCCO5)c4)c3)nc12 | 40 (≈ 16.6 µg/mL) | 6.25 µM | IC50 [14]: > 100 µM |
